According to ChEMBL document CHEMBL4196081, “Synthesis and antimycobacterial activity of 1-(β-d-Ribofuranosyl)-4-coumarinyloxymethyl- / -coumarinyl-1,2,3-triazole” (Eur J Med Chem, 2018):
In brackets after ≈: the same amount, converted by molar mass. Activity calls are given as the source filed them. No cut-off for these calls is given here.

What was measured:
[1] = Cytotoxicity against human THP1 cells assessed as cell viability at 75 ug/ml after 48 hrs by MTT assay relative to control; type: cell-based; details: THP-1 cells, read-out: Activity
Procedure, shortened: (§1)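 THP-1 cells (human monocytic line) seeded at 10^4 per well and adhered with phorbol myristate acetate (20 ng/mL). Then given fresh RPMI with 10% foetal calf serum and 2 mM L-glutamine, plus compound by serial double dilution (4.68–150 µg/mL), with DMSO and no-DMSO controls. Incubated 24 or 48 h at 37 °C, 5% CO2. MTT added for 4 h, formazan dissolved in DMSO, A540 read, percentage survival calculated.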

[2] = Cytotoxicity against human THP1 cells assessed as cell viability at 37.48 ug/ml after 24 hrs by MTT assay relative to control; type: cell-based; details: THP-1 cells, read-out: Activity; procedure, shortened: as §1
[3] = Selectivity index, ratio of IC50 for cytotoxicity against human THP1 cells to MIC for Mycobacterium tuberculosis H37Rv; type: toxicity, cell-based; details: THP-1 cells, read-out: Selectivity Index
Procedure, shortened: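 THP-1 cells, 10^4/well, adhered with PMA 20 ng/mL, in RPMI with 10 % FCS and 2 mM L-glutamine; exposed to 4.68–150 µg/mL for 24 and 48 h at 37 °C, 5 % CO2; MTT 4 h, formazan in DMSO, A540. Index = THP-1 IC50 divided by H37Rv MABA MIC.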

[4] = tested on: Mycobacterium tuberculosis; experiment: Bactericidal activity against Mycobacterium tuberculosis H37Rv after 4 weeks by MABA; type: functional; details: 672 h
[5] = Cytotoxicity against human THP1 cells assessed as cell viability at 18.72 ug/ml after 48 hrs by MTT assay relative to control; type: cell-based; details: THP-1 cells, read-out: Activity; procedure, shortened: as §1
[6] = Cytotoxicity against human THP1 cells assessed as cell viability at 75 ug/ml after 24 hrs by MTT assay relative to control; type: cell-based; details: THP-1 cells, read-out: Activity; procedure, shortened: as §1
[7] = Cytotoxicity against human THP1 cells assessed as cell viability at 37.48 ug/ml after 48 hrs by MTT assay relative to control; type: cell-based; details: THP-1 cells, read-out: Activity; procedure, shortened: as §1
[8] = Cytotoxicity against human THP1 cells assessed as cell viability at 18.72 ug/ml after 24 hrs by MTT assay relative to control; type: cell-based; details: THP-1 cells, read-out: Activity; procedure, shortened: as §1
[9] = Cytotoxicity against human THP1 cells assessed as cell viability at 9.36 ug/ml after 24 hrs by MTT assay relative to control; type: cell-based; details: THP-1 cells, read-out: Activity; procedure, shortened: as §1
[10] = tested on: Mycobacterium tuberculosis; experiment: Antimycobacterial activity against MDR Mycobacterium tuberculosis isolate 591 after 15 days by MABA; type: functional; details: isolate 591, 360 h
Procedure, shortened: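 MABA in 7H9 medium on MDR clinical isolate 591: filtered single-cell suspension, 1 × 10^6 cells per well with drug dilutions, aerobic 37 °C; 0.02 % resazurin added on day 15, overnight 37 °C. MIC = lowest concentration preventing blue-to-pink change. Triplicate; medium+inoculum and medium-only controls.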

[11] = tested on: Mycobacterium tuberculosis; experiment: Ratio of MBC to MIC for Mycobacterium tuberculosis H37Rv; type: functional
[12] = Cytotoxicity against human THP1 cells assessed as cell viability at 4.68 ug/ml after 48 hrs by MTT assay relative to control; type: cell-based; details: THP-1 cells, read-out: Activity; procedure, shortened: as §1
[13] = Cytotoxicity against human THP1 cells assessed as cell viability at 150 ug/ml after 24 hrs by MTT assay relative to control; type: cell-based; details: THP-1 cells, read-out: Activity; procedure, shortened: as §1
[14] = Cytotoxicity against human THP1 cells assessed as cell viability at 4.68 ug/ml after 24 hrs by MTT assay relative to control; type: cell-based; details: THP-1 cells, read-out: Activity; procedure, shortened: as §1
[15] = tested on: Mycobacterium tuberculosis; experiment: Antimycobacterial activity against Mycobacterium tuberculosis H37Rv after 10 days by MABA; type: functional; details: 240 h
Procedure, shortened: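 MABA in 7H9 medium: log-phase culture passed through 8 µm filter, density set by OD600 and McFarland standards, 1 × 10^6 cells per well with drug dilutions; aerobic incubation 37 °C 10 days, then 0.02 % resazurin, overnight 37 °C. MIC = lowest concentration preventing blue-to-pink change. Triplicate; medium+inoculum and medium-only controls.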

[16] = Cytotoxicity against human THP1 cells assessed as cell viability at 150 ug/ml after 48 hrs by MTT assay relative to control; type: cell-based; details: THP-1 cells, read-out: Activity; procedure, shortened: as §1
[17] = Cytotoxicity against human THP1 cells assessed as cell viability at 9.36 ug/ml after 48 hrs by MTT assay relative to control; type: cell-based; details: THP-1 cells, read-out: Activity; procedure, shortened: as §1
[18] = tested on: THP-1; experiment: Cytotoxicity against human THP1 cells assessed as growth inhibition after 24 to 48 hrs by MTT assay; type: cell-based; procedure, shortened: as §1
[19] = target: DNA gyrase subunit B (Escherichia coli) (UniProt P0AES6); experiment: Inhibition of Escherichia coli DNA gyrase-B at 0.66 to 100 uM using relaxed pUC19 DNA as substrate after 1 hr by bromophenol blue dye based agarose gel electrophoresis method
Procedure, shortened: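 E. coli DNA gyrase, 1 unit, with 0.3 µg relaxed pUC19 plasmid in 1X gyrase assay buffer. Compound added as 0.2 µL from 100 µM stock; ciprofloxacin positive control, DMSO solvent control. Incubated 37 °C for 1 h, stopped with 50% glycerol/0.25% bromophenol blue. Run on 1% agarose in 0.5X TBE pH 8.3, 16 h at 30 mA, ethidium bromide stained, UV visualised for supercoiling.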

[20] = tested on: Mycobacterium tuberculosis; experiment: Potency index, ratio of rifampicin MIC to compound MIC for antimycobacterial activity against MDR Mycobacterium tuberculosis isolate 591; type: functional
[21] = tested on: Mycobacterium tuberculosis; experiment: Potency index, ratio of isoniazid MIC to compound MIC for antimycobacterial activity against MDR Mycobacterium tuberculosis isolate 591; type: functional
[22] = tested on: Mycobacterium tuberculosis; experiment: Potency index, ratio of ethambutol MIC to compound MIC for antimycobacterial activity against MDR Mycobacterium tuberculosis isolate 591; type: functional
[23] = tested on: Mycobacterium tuberculosis; experiment: Potency index, ratio of streptomycin MIC to compound MIC for antimycobacterial activity against MDR Mycobacterium tuberculosis isolate 591; type: functional

Row | Compound | viability at 48 h, 75 ug/ml [1] [%] | viability at 24 h, 37.48 ug/ml [2] [%] | selectivity ratio [3] | MBC [4] [µM] | viability at 48 h, 18.72 ug/ml [5] [%] | viability at 24 h, 75 ug/ml [6] [%] | viability at 48 h, 37.48 ug/ml [7] [%] | viability at 24 h, 18.72 ug/ml [8] [%] | viability at 24 h, 9.36 ug/ml [9] [%] | MIC [10] [µM] | Ratio [11] | viability at 48 h, 4.68 ug/ml [12] [%] | viability at 24 h, 150 ug/ml [13] [%] | viability at 24 h, 4.68 ug/ml [14] [%] | MIC [15] [µM] | viability at 48 h, 150 ug/ml [16] [%] | viability at 48 h, 9.36 ug/ml [17] [%] | IC50 [18] [µM] | other results
1 | O=c1cc(-c2ccccc2)c2ccc(-c3cn([C@@H]4O[C@H](CO)[C@@H](O)[C@H]4O)nn3)cc2o1 | 63 | 70 | 25 | 28.5 (≈ 12 µg/mL) | 83 | 68 | 70 | 84 | 94 | 18.9 (≈ 7.96 µg/mL) | 2 | 96 | 65 | 100 | 14.2 (≈ 5.98 µg/mL) | 62 | 94 | > 355 | –
2 | CC[C@@H](CO)NCCN[C@@H](CC)CO [ETHAMBUTOL] | – | – | – | – | – | – | – | – | – | 73.4 (≈ 15 µg/mL) | – | – | – | – | 9.7 (≈ 1.98 µg/mL) | – | – | – | –
3 | Cc1cc(=O)oc2cc(OCc3cn([C@@H]4O[C@H](COC(=O)c5ccccc5)[C@@H](OC(=O)c5ccccc5)[C@H]4OC(=O)c4ccccc4)nn3)ccc12 | – | – | – | 17.1 (≈ 12 µg/mL) | – | – | – | – | – | 11.4 (≈ 8 µg/mL) | 2 | – | – | – | 8.5 (≈ 5.96 µg/mL) | – | – | – | –
4 | O=C(O)c1cn(C2CC2)c2cc(N3CCNCC3)c(F)cc2c1=O | – | – | – | – | – | – | – | – | – | – | – | – | – | – | – | – | – | – | inhibition [19]: Active
5 | O=c1cc(-c2ccccc2)c2ccc(OCc3cn([C@@H]4O[C@H](CO)[C@@H](O)[C@H]4O)nn3)cc2o1 | 70 | 94 | 75.4 | 17.7 (≈ 7.99 µg/mL) | 84 | 88 | 78 | 100 | 100 | 8.9 (≈ 4.02 µg/mL) | 4 | 95 | 79 | 100 | 4.4 (≈ 1.99 µg/mL) | 62 | 93 | > 332 | Ratio [20]: 7 - 420; Ratio [21]: 7 - 420; Ratio [22]: 7 - 420; Ratio [23]: 7 - 420
6 | Cc1cc(=O)oc2cc(-c3cn([C@@H]4O[C@H](COC(=O)c5ccccc5)[C@@H](OC(=O)c5ccccc5)[C@H]4OC(=O)c4ccccc4)nn3)c(Cl)cc12 | – | – | – | 25.5 (≈ 18 µg/mL) | – | – | – | – | – | 14.2 (≈ 10 µg/mL) | 1.8 | – | – | – | 14.2 (≈ 10 µg/mL) | – | – | – | –
7 | [H]/N=C(/N)N[C@H]1[C@H](O)[C@@H](O)[C@H](O[C@@H]2O[C@@H](C)[C@](O)(C=O)[C@H]2O[C@@H]2O[C@@H](CO)[C@H](O)[C@@H](O)[C@@H]2NC)[C@@H](N/C(N)=N\[H])[C@@H]1O [STREPTOMYCIN] | 69 | 89 | 600 | – | 84 | 80 | 77 | 98 | 99 | 69 (≈ 40.1 µg/mL) | – | 90 | 75 | 100 | 0.43 (≈ 0.25 µg/mL) | 55 | 86 | > 258 | –
8 | Cc1cc(=O)oc2cc(OCc3cn([C@@H]4O[C@H](CO)[C@@H](O)[C@H]4O)nn3)c(Cl)cc12 | – | – | – | 37.7 (≈ 16 µg/mL) | – | – | – | – | – | 18.9 (≈ 8.01 µg/mL) | 2 | – | – | – | 18.9 (≈ 8.01 µg/mL) | – | – | – | –
9 | O=c1ccc2ccc(OCc3cn([C@@H]4O[C@H](CO)[C@@H](O)[C@H]4O)nn3)cc2o1 | 59 | 86 | 37.7 | 26.6 (≈ 9.98 µg/mL) | 84 | 68 | 63 | 89 | 91 | 15.9 (≈ 5.97 µg/mL) | 2.5 | 89 | 60 | 100 | 10.6 (≈ 3.98 µg/mL) | 55 | 86 | > 400 | –
